Test results from ChEMBL document CHEMBL3875159, “High-affinity small molecular blockers of mixed lineage leukemia 1 (MLL1)-WDR5 interaction inhibit MLL1 complex H3K4 methyltransferase activity” (Eur J Med Chem, 2016).

What was measured:
[1] = target: T1, WD repeat-containing protein 5 (Homo sapiens, UniProt P61964); assay: Inhibition of 10mer-Thr-FAM probe binding to human WDR5 after 2 hrs by fluorescence polarization assay
[2] = Antiproliferative activity against human MV4-11 cells harboring MLL-AF4 fusion protein by CellTiter-Glo assay; format: functional, cell-based
Outline: (§1)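 Proliferation assay in leukaemia cell lines with or without an MLL fusion. MV4-11 (MLL-AF4) gives an IC50 from concentration–response. K562 carries no MLL fusion protein; compounds are tested at a single 35 μM, reported as % remaining growth activity (IC50 where determined).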

[3] = Growth inhibition of human K562 cells after 7 days by MTS assay; format: functional, cell-based; details: K562, 168 h; outline: as §1
[4] = Antiproliferative activity against human MV4-11 cells harboring MLL-AF4 fusion protein after 72 hrs by CCK8 assay; format: functional, cell-based; details: MV4-11, 72 h
[5] = target: MLL1/ASH2L/RBBP5/WDR5 complex (Homo sapiens, UniProt P61964+Q03164+Q15291+Q9UBL3); assay: Inhibition of recombinant MLL1/ASH2L/RBBP5/WDR5 complex histone methyltransferase activity (unknown origin) by AlphaScreen assay; format: protein-complex assay
[6] = target: T1, WD repeat-containing protein 5; assay: Binding affinity to human WDR5 by isothermal titration calorimetry

IC50 [1] [nM] | SMILES | IC50 [4] [nM] | other results
198 | CN1CCN(c2ccc(-c3ccncc3)cc2NC(=O)c2ccc(F)c([N+](=O)[O-])c2)CC1 |  | 
> 20000 | Cc1c(F)ccc(C(=O)Nc2cc([N+](=O)[O-])ccc2N2CCN(c3ccccn3)CC2)c1Cl |  | 
70.1 | CC(=O)Nc1ccc(-c2ccc(N3CCN(C)CC3)c(NC(=O)c3cc(N)c(F)c(C)c3Cl)c2)cc1 | 12500 | 
76 | CCCC(=O)Nc1ccc(-c2ccc(N3CCN(C)CC3)c(NC(=O)c3cc(N)c(F)c(C)c3Cl)c2)cc1 | 2300 | 
341 | Cc1c(F)c(N)cc(C(=O)Nc2cc(-c3ccc(NC(=O)C4CCCCC4)cc3)ccc2N2CCN(C)CC2)c1Cl | 3800 | 
285 | CN1CCN(c2ccc(-c3ccc([N+](=O)[O-])cc3)cc2NC(=O)c2cccc([N+](=O)[O-])c2)CC1 |  | 
50.2 | Cc1c(F)c(N)cc(C(=O)Nc2cc(-c3ccc(NC(=O)CCN)cc3)ccc2N2CCN(C)CC2)c1Cl | 25100 | 
77.1 | Cc1c(F)c([N+](=O)[O-])cc(C(=O)Nc2cc(-c3ccncc3)ccc2N2CCN(C)CC2)c1Cl |  | 

Further lines, the compound ahead of its results:

SMILES | IC50 [1] [nM] | IC50 [4] [nM] | other results
Cc1c(F)ccc(C(=O)Nc2cc([N+](=O)[O-])ccc2NCCN2CCCC2)c1Cl | > 20000 |  | 
CCC(CC)(NC(=O)C(C)C)C(=O)N[C@@H](CCCNC(=N)N)C(=O)NC1(C(=O)NC(c2ccc(F)cc2)c2ccc(F)cc2)CCCC1 |  |  | IC50 [2]: 25000 nM; IC50 [3]: 37800 nM
Cc1c(F)c(N)cc(C(=O)Nc2cc(-c3ccc(NC(=O)C(C)NC(=O)OC(C)(C)C)cc3)ccc2N2CCN(C)CC2)c1Cl (centres undefined) | 77.9 | 4300 | 
COC(=O)c1ccc(-c2ccc(N3CCN(C)CC3)c(NC(=O)c3cc([N+](=O)[O-])c(F)c(C)c3Cl)c2)cc1 | 92.5 |  | 
CN1CCN(c2ccc(-c3ccncc3)cc2NC(=O)c2ccc(F)c(N)c2)CC1 | 5800 |  | 
Cc1c(F)c(N)cc(C(=O)Nc2cc(-c3ccncc3)ccc2N2CCN(C)CC2)c1Cl | 18.2 |  | 
Cc1c(F)c(N)cc(C(=O)Nc2cc(-c3ccc(NC(=O)c4ccccc4)cc3)ccc2N2CCN(C)CC2)c1Cl | 422 | 5400 | 
Cc1c(F)ccc(C(=O)Nc2cc([N+](=O)[O-])ccc2NCCN)c1Cl | > 20000 |  | 
Cc1c(F)c(N)cc(C(=O)Nc2cc(-c3ccc(NC(=O)C4CCNCC4)cc3)ccc2N2CCN(C)CC2)c1Cl |  | 9200 | IC50 [5]: 300 nM; Kd [6]: 7.5 nM
CN1CCN(c2ccc(-c3ccc(N)cc3)cc2NC(=O)c2ccc(F)c(N)c2)CC1 | 13600 |  | 
Cc1c(F)c(N)cc(C(=O)Nc2cc(-c3ccc(NC(=O)C(C)N)cc3)ccc2N2CCN(C)CC2)c1Cl (centres undefined) | 15 | 11100 | 
